Results on 14 compounds are retold here after ChEMBL document CHEMBL2040845, “Discovery of novel sulfonated small molecules that inhibit vascular tube formation” (Bioorg Med Chem Lett, 2012).

Activity calls are given as the source filed them. The rule behind the calls is not given here.

Holding throughout (type): functional
The species named for experiment [1] is Bos taurus. Briefly: Antiangiogenic activity against BLMVEC grown on RGF-BME assessed as formation of small cell clumps at 100 uM after 16 hrs by calcein staining-based microscopy. The procedure, abridged: (§1)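 1×10^5 BLMVEC premixed with test compound in MCDB-131 medium, then added to matrigel in duplicate wells. Wells received 100 μM compound. Controls were untreated wells and sulforaphane. Plates were incubated 16 hrs at 37 °C and cells were imaged by microscopy. Inhibition was scored from network morphology: branching and interconnection of tubes versus dispersed cells or short, unconnected tubes.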

Experiment [2] is filed under the species Bos taurus. Briefly: Antiangiogenic activity against BLMVEC grown on RGF-BME assessed as inhibition of tube formation at 100 uM after 16 hrs by calcein staining-based microscopy. The gist of the method: as §1
The next experiment concerns Endothelial cell. Briefly: Antiangiogenic activity against BLMVEC grown on RGF-BME assessed as dispersed endothelial cells at 100 uM after 16 hrs by calcein staining-based microscopy. As to conditions: Bos taurus. The procedure, abridged:
as §1

The species entered for experiment [3] is Bos taurus. Briefly: Antiangiogenic activity against BLMVEC grown on RGF-BME assessed as inhibition of tube-like network formation at 100 uM after 16 hrs by calcein staining-based microscopy. The procedure, abridged:
as §1

The species entered for experiment [4] is Bos taurus. Briefly: Antiangiogenic activity against BLMVEC grown on RGF-BME assessed as inhibition of branching at 100 uM after 16 hrs by calcein staining-based microscopy. The procedure, abridged: as §1

In the case of `O=c1cc(-c2ccc(OS(=O)(=O)O)cc2)oc2cc(OS(=O)(=O)O)cc(OS(=O)(=O)O)c12`, the outcome in the experiment filed under Bos taurus [1] and in the experiment with Endothelial cell was Active. Further, the inhibition result in the experiment listed under Bos taurus [2] and in the experiment listed under Bos taurus [3] was “Active” in each case.
Consider `O=c1c(OS(=O)(=O)O)c(-c2ccc(OS(=O)(=O)O)c(OS(=O)(=O)O)c2)oc2cc(OS(=O)(=O)O)cc(OS(=O)(=O)O)c12`, for which the outcome in the experiment filed under Bos taurus [1] and with Endothelial cell was inactive. The inhibition result in the experiment filed under Bos taurus [2], in the experiment filed under Bos taurus [4] and in the experiment filed under Bos taurus [3] was “inactive” each time.
With `O=c1c(OS(=O)(=O)O)c(-c2ccccc2OS(=O)(=O)O)oc2ccccc12`, the outcome in the experiment listed under Bos taurus [1] and with Endothelial cell was Active. In addition, the inhibition result in the experiment listed under Bos taurus [2] and in the experiment listed under Bos taurus [3] was “Active” in each case.
For `CCOC(=O)[C@@H]1Cc2cc(OS(=O)(=O)O)c(OS(=O)(=O)O)cc2CN1C(=O)c1cc(OS(=O)(=O)O)c(OS(=O)(=O)O)c(OS(=O)(=O)O)c1`, the outcome in the experiment listed under Bos taurus [1] and in the experiment on Endothelial cell was inactive. Further, the inhibition result in the experiment filed under Bos taurus [2], in the experiment filed under Bos taurus [4] and in the experiment filed under Bos taurus [3] was “inactive” in each case.
In the case of `O=C(c1ccc(OS(=O)(=O)O)c(OS(=O)(=O)O)c1)N1CCc2cc(OS(=O)(=O)O)c(OS(=O)(=O)O)cc2C1`, the outcome in the experiment listed under Bos taurus [1] and with Endothelial cell was inactive. Besides, the inhibition entry in the experiment listed under Bos taurus [2], in the experiment filed under Bos taurus [4] and in the experiment listed under Bos taurus [3] was “inactive” in each case.
Take `O=c1c(OS(=O)(=O)O)c(-c2ccc(OS(=O)(=O)O)cc2OS(=O)(=O)O)oc2ccc(OS(=O)(=O)O)cc12`: the outcome in the experiment listed under Bos taurus [1] and in the experiment with Endothelial cell was inactive. The inhibition result in the experiment filed under Bos taurus [2], in the experiment listed under Bos taurus [4] and in the experiment filed under Bos taurus [3] was “inactive” each time.
As to `CCOC(=O)[C@@H]1Cc2cc(OS(=O)(=O)O)c(OS(=O)(=O)O)cc2CN1C(=O)c1ccc(OS(=O)(=O)O)c(OS(=O)(=O)O)c1`, the result in the experiment filed under Bos taurus [1] and in the experiment on Endothelial cell was inactive. Further, the inhibition entry in the experiment listed under Bos taurus [2], in the experiment listed under Bos taurus [4] and in the experiment listed under Bos taurus [3] was “inactive” in each case.
Consider `C[C@]12CC[C@@H]3c4ccc(OS(=O)(=O)O)cc4CC[C@H]3[C@@H]1CC[C@@H]2O`, for which the outcome in the experiment listed under Bos taurus [1] and with Endothelial cell was Active. Moreover, the inhibition result in the experiment filed under Bos taurus [2] and in the experiment filed under Bos taurus [3] was “Active” throughout.
For `O=c1c(OS(=O)(=O)O)c(-c2ccc(OS(=O)(=O)O)c(OS(=O)(=O)O)c2)oc2cc(OS(=O)(=O)O)ccc12`, the result in the experiment filed under Bos taurus [1] and in the experiment on Endothelial cell was inactive. Besides, the inhibition entry in the experiment listed under Bos taurus [2], in the experiment listed under Bos taurus [4] and in the experiment listed under Bos taurus [3] was “inactive” in each case.
With `O=C1c2c(cc(OS(=O)(=O)O)cc2OS(=O)(=O)O)O[C@@H](c2ccc(OS(=O)(=O)O)c(OS(=O)(=O)O)c2)[C@@H]1OS(=O)(=O)O`, the outcome in the experiment filed under Bos taurus [1] and in the experiment with Endothelial cell was inactive. In addition, the inhibition result in the experiment filed under Bos taurus [2], in the experiment filed under Bos taurus [4] and in the experiment listed under Bos taurus [3] was “inactive” throughout.
For the compound `O=C(CCc1ccc(OS(=O)(=O)O)cc1)c1c(OS(=O)(=O)O)cc(OS(=O)(=O)O)cc1OS(=O)(=O)O`, the outcome in the experiment listed under Bos taurus [1] and in the experiment on Endothelial cell was Active. The inhibition entry in the experiment listed under Bos taurus [2] and in the experiment filed under Bos taurus [3] was “Active” in each case.
Turning to `O=c1cc(-c2ccc(OS(=O)(=O)O)c(OS(=O)(=O)O)c2)oc2cc(OS(=O)(=O)O)cc(OS(=O)(=O)O)c12`, the outcome in the experiment filed under Bos taurus [1] and in the experiment on Endothelial cell was Active. In addition, the inhibition result in the experiment listed under Bos taurus [2] and in the experiment listed under Bos taurus [3] was “Active” in each case.
Regarding `O=C(c1cc(OS(=O)(=O)O)c(OS(=O)(=O)O)c(OS(=O)(=O)O)c1)N1CCc2cc(OS(=O)(=O)O)c(OS(=O)(=O)O)cc2C1`, the result in the experiment filed under Bos taurus [1] and with Endothelial cell was inactive. The inhibition entry in the experiment listed under Bos taurus [2], in the experiment filed under Bos taurus [4] and in the experiment filed under Bos taurus [3] was “inactive” throughout.
Turning to `O=C1c2c(cc(OS(=O)(=O)O)cc2OS(=O)(=O)O)O[C@@H](c2ccc(OS(=O)(=O)O)c(OS(=O)(=O)O)c2)[C@H]1OS(=O)(=O)O`, the result in the experiment listed under Bos taurus [1] and in the experiment on Endothelial cell was inactive. The inhibition entry in the experiment filed under Bos taurus [2], in the experiment filed under Bos taurus [4] and in the experiment listed under Bos taurus [3] was “inactive” throughout.
